The term bioavailability denotes the share of a dose that reaches the circulation, judged against a reference dose that is usually intravenous. As usually defined, the IC50 is the concentration at which inhibition is half-maximal. As a reminder, the inhibition is the percentage by which the read-out fell short of the control.

These results are taken from ChEMBL document CHEMBL3102735, “Enhancing the pharmacodynamic profile of a class of selective COX-2 inhibiting nitric oxide donors” (Bioorg Med Chem, 2014).

Data set [1] is described as follows: Oral bioavailability in Wistar rat at 10 mg/kg by LC-MS/MS analysis. Format: ADME, organism-based. The note with it: in vivo. In a few lines:
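Male Han Wistar rats, three per route, single 10 mg/kg/5 mL dose iv or po in 5% DMSO, 5% Cremophor EL, 0.1% Tween 80 in 150 mM phosphate buffer pH 7. Jugular-vein blood sampled, plasma methanol-precipitated, parent and hydroxy metabolite quantified by LC–MS/MS in positive ESI MRM mode (LLOQ 1–15 ng/mL).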

Data set [2] is described as follows: Stability of the compound in simulated gastric fluid assessed as compound remaining at pH 1.5 after 120 mins by LC-MS/MS analysis. The following applies: read-out: Stability. Format: physicochemical. In a few lines:
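1 mM DMSO stock added to 0.01 M PBS (pH 7.4) or 0.05 M simulated gastric fluid without pepsin (pH 1.5 with HCl); incubated in hybridisation oven; aliquots at 0, 30, 60, 120 min quenched with ice-cold acetonitrile containing internal standard; parent remaining (%) measured.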

Data set [3] deals with Mus musculus. Description: Antihyperalgesic activity in Swiss albino mouse assessed as reduction in carrageenan-induced inflammation at 40 mg/kg, po after 120 mins relative to control. Type of data set: functional. Also on record: scale not given: the % may be the effect or the level left.
Data set [4] concerns Mus musculus. The data set is described as follows: Antihyperalgesic activity in Swiss albino mouse assessed as reduction in carrageenan-induced inflammation at 40 mg/kg, po after 90 mins relative to control. Type of data set: functional. More on the design: scale not given: the % may be the effect or the level left.
For data set [5], the system named is Mus musculus. Description: Antihyperalgesic activity in Swiss albino mouse assessed as reduction in carrageenan-induced inflammation at 40 mg/kg, po after 30 mins relative to control. Type of data set: functional. More on the design: scale not given: the % may be the effect or the level left.
Data set [6] deals with Mus musculus. The data set is described as follows: Antihyperalgesic activity in Swiss albino mouse assessed as reduction in carrageenan-induced inflammation at 20 mg/kg, po after 90 mins relative to control. Format: functional. Also on record: scale not given: the % may be the effect or the level left.
For data set [7], the system named is Mus musculus. Description: Antihyperalgesic activity in Swiss albino mouse assessed as reduction in carrageenan-induced inflammation at 20 mg/kg, po after 120 mins relative to control. Also on record: scale not given: the % may be the effect or the level left. Format: functional.
The subject of data set [8] is Mus musculus. The data set is described as follows: Antihyperalgesic activity in Swiss albino mouse assessed as reduction in carrageenan-induced inflammation at 20 mg/kg, po after 30 mins relative to control. More on the design: scale not given: the % may be the effect or the level left. Type of data set: functional.
The target of data set [9] is T1, Prostaglandin G/H synthase 1 (Mus musculus, UniProt P22437).
T1 sequence (P22437 whole entry): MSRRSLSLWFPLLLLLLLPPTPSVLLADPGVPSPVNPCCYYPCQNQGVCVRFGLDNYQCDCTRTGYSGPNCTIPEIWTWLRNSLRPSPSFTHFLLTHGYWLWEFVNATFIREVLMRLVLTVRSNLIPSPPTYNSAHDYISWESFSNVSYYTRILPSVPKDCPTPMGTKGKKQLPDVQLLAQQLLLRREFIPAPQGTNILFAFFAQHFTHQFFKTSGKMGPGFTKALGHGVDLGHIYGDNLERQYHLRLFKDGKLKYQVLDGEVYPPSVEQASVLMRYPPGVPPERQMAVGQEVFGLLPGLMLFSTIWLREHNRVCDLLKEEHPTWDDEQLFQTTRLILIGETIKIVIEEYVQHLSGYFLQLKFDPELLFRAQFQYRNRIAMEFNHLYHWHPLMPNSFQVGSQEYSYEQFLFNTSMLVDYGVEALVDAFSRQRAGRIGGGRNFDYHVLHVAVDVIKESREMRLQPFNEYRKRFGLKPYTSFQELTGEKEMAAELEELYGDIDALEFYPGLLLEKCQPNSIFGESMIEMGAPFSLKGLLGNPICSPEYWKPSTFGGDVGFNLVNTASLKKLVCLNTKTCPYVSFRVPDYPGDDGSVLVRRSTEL
Description: Inhibition of COX-1 in mouse J774 cells using arachidonic acid as substrate assessed as inhibition of prostaglandin E2 production preincubated for 15 mins followed by substrate addition measured after 30 mins by RIA. Format: cell-based. In short, it runs like this: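 J774 murine macrophages pretreated 15 min with compound (10 µM; lower concentrations 0.01–1 µM where needed), then incubated 30 min at 37 °C with 15 µM arachidonic acid; supernatant PGE2 measured by RIA. Triplicate wells, mean of three experiments of percent inhibition versus control; IC50 by sigmoidal fit.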

For data set [10], the target named is T2, Prostaglandin G/H synthase 2 (Mus musculus) (UniProt Q05769).
T2 sequence (whole entry): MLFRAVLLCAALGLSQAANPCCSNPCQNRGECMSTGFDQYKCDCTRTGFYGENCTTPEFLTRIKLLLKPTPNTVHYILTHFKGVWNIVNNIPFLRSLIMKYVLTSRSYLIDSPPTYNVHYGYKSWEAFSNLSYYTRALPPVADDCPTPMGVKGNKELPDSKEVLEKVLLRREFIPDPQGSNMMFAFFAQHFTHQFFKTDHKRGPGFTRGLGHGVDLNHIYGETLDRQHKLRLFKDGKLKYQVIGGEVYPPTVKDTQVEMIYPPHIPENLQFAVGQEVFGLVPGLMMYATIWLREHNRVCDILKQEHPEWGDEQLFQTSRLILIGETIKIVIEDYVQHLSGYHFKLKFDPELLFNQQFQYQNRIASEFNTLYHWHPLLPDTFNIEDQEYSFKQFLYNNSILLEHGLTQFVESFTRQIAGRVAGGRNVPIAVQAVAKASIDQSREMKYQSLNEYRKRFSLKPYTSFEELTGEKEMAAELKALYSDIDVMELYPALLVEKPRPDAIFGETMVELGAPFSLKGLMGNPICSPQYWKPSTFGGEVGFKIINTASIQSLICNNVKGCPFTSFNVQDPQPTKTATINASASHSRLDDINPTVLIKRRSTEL
Description: Inhibition of LPS-induced COX-2 in mouse J774 cells using arachidonic acid as substrate assessed as inhibition of prostaglandin E2 production at 10 uM preincubated for 15 mins followed by substrate addition measured after 30 mins by RIA. Type of data set: cell-based.

The structures appear in SMILES notation.

For `Cc1c(CC(=O)NCCO[N+](=O)[O-])cc(-c2ccc(S(C)(=O)=O)cc2)n1-c1ccc(F)cc1`, the bioavailability in data set [1] was determined as 24%. In addition, the remaining at 2 h in [2] is 100%. For the same molecule, the Activity with Mus musculus [3] is listed as 0%; with Mus musculus [4], 29%; with Mus musculus [5], 32%; in the data set with Mus musculus [6], 20%; with Mus musculus [7] it was 0%; with Mus musculus [8], 28%. Moreover, the IC50 in [9] was above 10 µM. For the same molecule, the inhibition in data set [10] came to 100%.
